Reference: ChEMBL document CHEMBL4033651, “Exploration of flexible phenylpropylurea scaffold as novel cardiac myosin activators for the treatment of systolic heart failure” (Eur J Med Chem, 2017)
Blank lines part the entries; values can stand above or below the compound they belong to.

How the values were obtained:
Bos taurus = organism: Bos taurus; assay: Activation of actin-stimulated bovine cardiac myosin S1 fragment ATPase activity in sarcomere at 10 uM after 10 mins by spectrophotometric analysis
Procedure, shortened: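 Bovine cardiac S1 myosin with actin thin filament complex at pCa 6.5, in 20 mM Tris HCl pH 7.5, 15 mM KCl, 6 mM MgCl2, 1 mM ATP. Compound at 10 μM, 10 min at room temperature. Stopped with Cytophos reagent; liberated phosphate read at 650 nm. % activity calculated relative to DMSO negative control, blank-corrected.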

Rattus norvegicus [1] = assay: Positive inotropic activity in Sprague-Dawley rat heart assessed as left ventricular internal diameter end diastole at 4 ug/kg/min for 3 mins by echocardiographic analysis (reference value: 5.66 to 7.80 mm); type: functional
Procedure, shortened: (§1)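 Male Sprague-Dawley rats, seven weeks old, anaesthetised with 1.5 % isoflurane given by nosecone. Compound infused through the right internal jugular vein, used as a central venous line. Left ventricular dimensions measured by echocardiography.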

Rattus norvegicus [2] = assay: Effect on hemodynamic parameters in Sprague-Dawley rat heart assessed as end-systolic pressure at 8 ug/kg/min (reference value: 87.48 to 97.85 mmHg); type: functional
Rattus norvegicus [3] = assay: Positive inotropic activity in Sprague-Dawley rat heart assessed as ejection fraction at 8 ug/kg/min for 3 mins by echocardiographic analysis (reference value: 67.16 to 85.81%); type: functional
Procedure, shortened: (§2)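 Seven-week-old male Sprague-Dawley rats under 1.5 % isoflurane via nosecone. Drug given through a right internal jugular vein central line. Left ventricular fractional shortening and ejection fraction measured by echocardiography with and without sample, expressed as % increase.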

Rattus norvegicus [4] = assay: Effect on hemodynamic parameters in Sprague-Dawley rat heart assessed as end-diastolic pressure at 4 ug/kg/min (reference value: 7.68 to 9.83 mmHg); type: functional
Rattus norvegicus [5] = assay: Effect on hemodynamic parameters in Sprague-Dawley rat heart assessed as end-systolic pressure at 4 ug/kg/min (reference value: 94.65 to 97.85 mmHg); type: functional
Rattus norvegicus [6] = assay: Positive inotropic activity in Sprague-Dawley rat heart assessed as left ventricular posterior wall thickness end systole at 8 ug/kg/min for 3 mins by echocardiographic analysis (reference value: 2.07 to 2.46 mm); type: functional; procedure, shortened: as §1
Rattus norvegicus [7] = assay: Positive inotropic activity in Sprague-Dawley rat heart assessed as ejection fraction at 4 ug/kg/min for 3 mins by echocardiographic analysis (reference value: 67.16 to 85.81%); type: functional; procedure, shortened: as §2
Rattus norvegicus [8] = assay: Effect on hemodynamic parameters in Sprague-Dawley rat heart assessed as dPdT min at 8 ug/kg/min (reference value: -5462 to -4611 mmHg/s); type: functional
Rattus norvegicus [9] = assay: Positive inotropic activity in Sprague-Dawley rat heart assessed as fractional shortening at 16 ug/kg/min for 3 mins by echocardiographic analysis (reference value: 38.60 to 55.81%); type: functional; procedure, shortened: as §2
Rattus norvegicus [10] = assay: Effect on hemodynamic parameters in Sprague-Dawley rat heart assessed as heart rate at 4 ug/kg/min (reference value: 260 to 322 bpm); type: functional
Rattus norvegicus [11] = assay: Positive inotropic activity in Sprague-Dawley rat heart assessed as left ventricular posterior wall thickness end systole at 4 ug/kg/min for 3 mins by echocardiographic analysis (reference value: 2.07 to 2.46 mm); type: functional; procedure, shortened: as §1
Rattus norvegicus [12] = assay: Positive inotropic activity in Sprague-Dawley rat heart assessed as heart rate at 16 ug/kg/min for 3 mins by echocardiographic analysis (reference value: 281 to 347 bpm); type: functional
Rattus norvegicus [13] = assay: Positive inotropic activity in Sprague-Dawley rat heart assessed as left ventricular posterior wall thickness end systole at 16 ug/kg/min for 3 mins by echocardiographic analysis (reference value: 2.07 to 2.46 mm); type: functional; procedure, shortened: as §1
Rattus norvegicus [14] = assay: Positive inotropic activity in Sprague-Dawley rat heart assessed as heart rate at 4 ug/kg/min for 3 mins by echocardiographic analysis (reference value: 281 to 347 bpm); type: functional
Rattus norvegicus [15] = assay: Effect on hemodynamic parameters in Sprague-Dawley rat heart assessed as heart rate at 8 ug/kg/min (reference value: 260 to 322 bpm); type: functional
Rattus norvegicus [16] = assay: Positive inotropic activity in Sprague-Dawley rat heart assessed as left ventricular internal diameter end diastole at 8 ug/kg/min for 3 mins by echocardiographic analysis (reference value: 5.66 to 7.80 mm); type: functional; procedure, shortened: as §1
Rattus norvegicus [17] = assay: Positive inotropic activity in Sprague-Dawley rat heart assessed as fractional shortening at 8 ug/kg/min for 3 mins by echocardiographic analysis (reference value: 38.60 to 55.81%); type: functional; procedure, shortened: as §2
Rattus norvegicus [18] = assay: Positive inotropic activity in Sprague-Dawley rat heart assessed as left ventricular internal diameter end diastole at 16 ug/kg/min for 3 mins by echocardiographic analysis (reference value: 5.66 to 7.80 mm); type: functional
Rattus norvegicus [19] = assay: Effect on hemodynamic parameters in Sprague-Dawley rat heart assessed as end-diastolic pressure at 8 ug/kg/min (reference value: 7.68 to 9.83 mmHg); type: functional
Rattus norvegicus [20] = assay: Effect on hemodynamic parameters in Sprague-Dawley rat heart assessed as dPdT max at 8 ug/kg/min (reference value: 4162 to 5214 mmHg/s); type: functional
Rattus norvegicus [21] = assay: Positive inotropic activity in Sprague-Dawley rat heart assessed as fractional shortening at 4 ug/kg/min for 3 mins by echocardiographic analysis (reference value: 38.60 to 55.81%); type: functional; procedure, shortened: as §2
Rattus norvegicus [22] = assay: Positive inotropic activity in Sprague-Dawley rat heart assessed as heart rate at 8 ug/kg/min for 3 mins by echocardiographic analysis (reference value: 281 to 347 bpm); type: functional
Rattus norvegicus [23] = assay: Positive inotropic activity in Sprague-Dawley rat heart assessed as left ventricular posterior wall thickness end diastole at 8 ug/kg/min for 3 mins by echocardiographic analysis (reference value: 0.88 to 1.54 mm); type: functional; procedure, shortened: as §1
Rattus norvegicus [24] = assay: Effect on hemodynamic parameters in Sprague-Dawley rat heart assessed as dPdT min at 4 ug/kg/min (reference value: -5462 to -4898 mmHg/s); type: functional
Rattus norvegicus [25] = assay: Positive inotropic activity in Sprague-Dawley rat heart assessed as left ventricular posterior wall thickness end diastole at 4 ug/kg/min for 3 mins by echocardiographic analysis (reference value: 0.88 to 1.54 mm); type: functional; procedure, shortened: as §1
Rattus norvegicus [26] = assay: Positive inotropic activity in Sprague-Dawley rat heart assessed as left ventricular posterior wall thickness end diastole at 16 ug/kg/min for 3 mins by echocardiographic analysis (reference value: 0.88 to 1.54 mm); type: functional; procedure, shortened: as §1
Rattus norvegicus [27] = assay: Positive inotropic activity in Sprague-Dawley rat heart assessed as ejection fraction at 16 ug/kg/min for 3 mins by echocardiographic analysis (reference value: 67.16 to 85.81%); type: functional; procedure, shortened: as §2
Rattus norvegicus [28] = assay: Effect on hemodynamic parameters in Sprague-Dawley rat heart assessed as dPdT max at 4 ug/kg/min (reference value: 4985 to 5214 mmHg/s); type: functional
Rattus norvegicus [29] = assay: Positive inotropic activity in Sprague-Dawley rat heart assessed as left ventricle fractional shortening at 2 to 16 ug/kg/min for 3 mins by echocardiographic analysis; type: functional; procedure, shortened: as §2
Rattus norvegicus [30] = assay: Positive inotropic activity in Sprague-Dawley rat heart assessed as ejection fraction at 2 to 16 ug/kg/min for 3 mins by echocardiographic analysis; type: functional; procedure, shortened: as §2
Oryctolagus cuniculus = organism: Oryctolagus cuniculus; assay: Activation of actin-stimulated rabbit psoas skeletal muscle myosin S1 fragment ATPase activity at 100 uM after 10 mins by spectrophotometric analysis
Procedure, shortened: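 Rabbit skeletal S1 myosin with actin thin filament complex at pCa 6.5, in 20 mM Tris HCl pH 7.5, 15 mM KCl, 6 mM MgCl2, 1 mM ATP. Compound at single 100 uM dose, 10 min at room temperature. Cytophos stop; phosphate read at 650 nm. % activity versus blank-corrected DMSO control.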

Gallus gallus = organism: Gallus gallus; assay: Activation of actin-stimulated chicken gizzard smooth muscle myosin S1 fragment ATPase activity at 100 uM after 10 mins by spectrophotometric analysis
Procedure, shortened: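 Chicken gizzard smooth muscle S1 myosin with actin plus tropomyosin at pCa 6.5, in 20 mM Tris HCl pH 7.5, 15 mM KCl, 6 mM MgCl2, 1 mM ATP. Compound at single 100 uM dose, 10 min at room temperature. Cytophos stop; phosphate read at 650 nm. % activity versus blank-corrected DMSO control.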

[31] = Solubility of the compound in water; type: physicochemical; conditions: buffer
Procedure, shortened: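 Final solution concentration measured by HPLC against three standards of known concentration.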

[32] = Stability of the compound after 3 months by TLC analysis; type: physicochemical; conditions: 2191.5 h

Activity (Bos taurus): 32.9%
SMILES: O=C(NCCCN1CCOCC1)NCCc1ccccc1

Activity (Bos taurus): 1.6%
SMILES: c1ccc(CCCCCNCCc2ccccc2)cc1

Activity (Bos taurus): 11.9%
SMILES: c1ccc(CCCCNCCCc2ccccc2)cc1

Activity (Bos taurus): 46.6% | solubility [31]: Insoluble
SMILES: O=C(NCCc1ccccc1)N1CCC(c2ccccc2)CC1

Activity (Bos taurus): 10.3%
SMILES: S=C(NCCCc1ccccc1)NCCc1ccccc1

Activity (Bos taurus): 39.1%
SMILES: O=C(CCCCc1ccccc1)NCCc1ccccc1

Activity (Bos taurus): 73%
SMILES: O=C(NCCCc1ccccc1)N1CCCCC1c1ccccc1 (stereo unspecified)
Activity (Rattus norvegicus [29]): 13.32% | Activity (Rattus norvegicus [30]): 9.26%

Activity (Bos taurus): 32.1%
SMILES: O=S(=O)(NCCCc1ccccc1)NCCc1ccccc1

Activity (Bos taurus): 36.6%
SMILES: O=C(NCCc1ccccc1)N1CCN(c2ccccc2)CC1

Activity (Bos taurus): 61.9% | solubility [31]: Insoluble
SMILES: O=C(NCCCc1ccccc1)NC1Cc2ccccc2C1

Activity (Bos taurus): 30%
SMILES: O=C(NCCCc1ccccc1)NCCc1ccccn1

Activity (Bos taurus): 35.2%
SMILES: O=C(NCCCc1ccccc1)N1CCCC(c2ccccc2)C1 (stereo unspecified)

Activity (Bos taurus): 37.9%
SMILES: O=C(NCCCC1CCCCC1)NCCc1ccccc1

Activity (Bos taurus): 42.9% | Stability [32]: Unstable
SMILES: O=C(COCCc1ccccc1)COCc1ccccc1

Activity (Bos taurus): 46.2%
SMILES: O=C(NCCCc1ccccc1)Nc1ccccc1

Activity (Bos taurus): 51.1% | Activity (Oryctolagus cuniculus): -2.1% | Activity (Gallus gallus): -4.7%
SMILES: O=C(NCCCc1ccccc1)NCCc1ccccc1
Activity (Rattus norvegicus [29]): 18.9% | Activity (Rattus norvegicus [30]): 12.15%

Activity (Bos taurus): 72.4%
SMILES: CN(CCCc1ccccc1)C(=O)N(C)CCc1ccccc1
Activity (Rattus norvegicus [29]): 5.74% | Activity (Rattus norvegicus [30]): 3.41%

Activity (Bos taurus): 32.4%
SMILES: O=C(NCCCc1ccccc1)N1CCCC1c1ccccc1 (stereo unspecified)

Activity (Bos taurus): 45.5%
SMILES: O=C(NCCCc1ccccc1)NCCCc1ccccc1

Further lines, the compound ahead of its results:

SMILES: CC(CCc1ccc(O)cc1)NCCc1ccc(O)c(O)c1 (stereo unspecified) [DOBUTAMINE]
Activity (Rattus norvegicus [1]): 6.98 mm | Activity (Rattus norvegicus [2]): 103.12 mmHg | Activity (Rattus norvegicus [3]): 96.79% | Activity (Rattus norvegicus [4]): 9.38 mmHg | Activity (Rattus norvegicus [5]): 96.65 mmHg | Activity (Rattus norvegicus [6]): 3.08 mm | Activity (Rattus norvegicus [7]): 93.42% | Activity (Rattus norvegicus [8]): -4368 mmHg/s | Activity (Rattus norvegicus [9]): 82.57% | Activity (Rattus norvegicus [10]): 270 bpm | Activity (Rattus norvegicus [11]): 2.93 mm | Activity (Rattus norvegicus [12]): 421 bpm | Activity (Rattus norvegicus [13]): 3.59 mm | Activity (Rattus norvegicus [14]): 393 bpm | Activity (Rattus norvegicus [15]): 309 bpm | Activity (Rattus norvegicus [16]): 6.93 mm | Activity (Rattus norvegicus [17]): 75.91% | Activity (Rattus norvegicus [18]): 6.68 mm | Activity (Rattus norvegicus [19]): 7.68 mmHg | Activity (Rattus norvegicus [20]): 9314 mmHg/s | Activity (Rattus norvegicus [21]): 68.11% | Activity (Rattus norvegicus [22]): 416 bpm | Activity (Rattus norvegicus [23]): 1.36 mm | Activity (Rattus norvegicus [24]): -4936 mmHg/s | Activity (Rattus norvegicus [25]): 1.06 mm | Activity (Rattus norvegicus [26]): 1.16 mm | Activity (Rattus norvegicus [27]): 98.65% | Activity (Rattus norvegicus [28]): 6073 mmHg/s

SMILES: O=C(NCCCc1ccccc1)NCCc1ccco1
Activity (Bos taurus): 30.6%

SMILES: O=C(NCCCc1ccccc1)NC1CCCCC1
Activity (Bos taurus): 20.3%

SMILES: O=C(NCCCc1ccccc1)NCCN1CCOCC1
Activity (Bos taurus): 44% | Activity (Rattus norvegicus [29]): 24.79% | Activity (Rattus norvegicus [30]): 15.65% | Activity (Oryctolagus cuniculus): -5.3% | Activity (Gallus gallus): 3.1%

SMILES: O=C(NCCCC1CCCCC1)NCCC1CCCCC1
Activity (Bos taurus): 44.4%

SMILES: O=C(NCCCc1ccccc1)NCC1CCCCC1
Activity (Bos taurus): 60.2%

SMILES: O=C(NCCCCc1ccccc1)NCCN1CCOCC1
Activity (Bos taurus): 42.7%

SMILES: O=C(NCCCc1ccccc1)NCc1cccs1
Activity (Bos taurus): 47.6%

SMILES: O=C(NCCCc1ccccc1)NCC1CCOCC1
Activity (Bos taurus): 81.4% | Activity (Rattus norvegicus [29]): 20.5% | Activity (Rattus norvegicus [30]): 13.1% | Activity (Oryctolagus cuniculus): 4.4% | Activity (Gallus gallus): 5.1%

SMILES: O=C(NCCCc1ccccc1)NCc1ccco1
Activity (Bos taurus): 36.7%

SMILES: O=C(NCCCc1ccccc1)NCCC1CCCCC1
Activity (Bos taurus): 61.4%

SMILES: O=C(NCCCn1ccnc1)NCCc1ccccc1
Activity (Bos taurus): 32.6%

SMILES: O=C(NCCCc1ccccc1)NCCc1cccs1
Activity (Bos taurus): 29.6%

SMILES: Cc1ccc2c(c1)C(=O)[C@]1(O)CCN(c3ccccc3)C1=N2
Activity (Oryctolagus cuniculus): -50.7% | Activity (Gallus gallus): -35.7%

SMILES: O=C(NCCCc1ccccc1)NCc1ccc2[nH]ccc2c1
Activity (Bos taurus): 37.2%
